# According to ChEMBL document CHEMBL1177866, “Synthesis, antiproliferative activity evaluation and structure-activity relationships of novel aromatic urea and amide analogues of N-phenyl-N'-(2-chloroethyl)ureas” (Eur J Med Chem, 2010):
# Calls of active or inactive are those of the source. The calls are words filed in the database; no cut-off is given here.
# Experiments:
# M21 = test: Antiproliferative activity against human M21 cells after 48 hrs; format: functional, cell-based; settings: M21, 48 h
# Summary of the method: (§1)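 TCA fixation, sulforhodamine B stain, absorbance 585 nm minus day-of-treatment background plate; inhibition vs DMSO control; at least triplicate; IC50 accepted if within-experiment variability under 10%.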
# HT-29 = test: Antiproliferative activity against human HT-29 cells after 48 hrs; format: functional, cell-based; settings: HT-29, 48 h; summary of the method: as §1
# MCF7 = test: Antiproliferative activity against human MCF7 cells after 48 hrs; format: functional, cell-based; settings: MCF7, 48 h; summary of the method: as §1
# [1] = target: Tubulin beta (Homo sapiens) (UniProt P68371+Q9H4B7+Q13509+P04350+Q3ZCM7+P07437+Q13885+Q9BVA1+Q9BUF5+A6NNZ2); test: inhibition of beta tubulin acylation in human M21 cells assessed as beta-tubulin band migration by Western blotting; format: cell-based
# Summary of the method: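 Floating plus adherent cells pooled, lysed in Laemmli buffer, 10% SDS-PAGE, nitrocellulose; blocked in TBS pH 7.4 with 5% milk/0.1% Tween 20, probed with monoclonal anti-β-tubulin 1:500 then peroxidase anti-mouse 1:2500.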
Compound,IC50 (M21) [µM],IC50 (HT-29) [µM],IC50 (MCF7) [µM],Activity [1]
CC(C)(C)c1ccc(CNC(=O)CCCCl)cc1,69,72,92,–
C=CC(=O)Nc1cccc(CCCCC(C)=O)c1,33,29,99,–
COCCCCCc1cccc(NC(=O)CCCl)c1,> 100,> 100,> 100,–
CC(C)(C)c1ccc(NC(=O)CCCCl)cc1,> 100,> 100,> 100,–
O=C(CCl)NC(=O)Nc1ccc(I)cc1,8.1,11,4.9,–
CC(=O)CCCCc1cccc(NC(=O)CCCCl)c1,> 100,> 100,> 100,–
COCCCCCc1cccc(NC(=O)CCl)c1,6.9,13,12,inactive
O=C(CCCl)Nc1cccc(CCCCCO)c1,> 100,> 100,> 100,–
CC(=O)CCCCc1cccc(NC(=O)NCCCCl)c1,36,41,71,–
CCCCCc1cccc(NC(=O)NCCCCl)c1,24,28,26,–
CCCCCc1cccc(NC(=O)NCC)c1,36,16,67,–
CCNC(=O)Nc1cccc(CCCCCO)c1,> 100,> 100,> 100,–
CC(C)(C)c1ccc(CNC(=O)CCCl)cc1,> 100,87,67,–
C=CC(=O)Nc1ccc(C(C)(C)C)cc1,22,24,29,inactive
COCCCCCc1cccc(NC(=O)CCCCl)c1,> 100,> 100,> 100,–
O=C(CCCl)Nc1ccc(I)cc1,20,18,26,inactive
CC(C)(C)c1ccc(CNC(=O)NCCCCl)cc1,11,19,17,–
CCNC(=O)NCc1ccc(C(C)(C)C)cc1,> 100,> 100,> 100,–
CC(C)(C)c1ccc(NC(=O)CCl)cc1,5.4,15,5.4,inactive
CCCCCc1cccc(NC(=O)NC(=O)CCl)c1,3.5,8.4,8.3,inactive
O=C(CCl)NC(=O)Nc1cccc(CCCCCO)c1,4.6,10,5.7,inactive
CC(C)(C)c1ccc(CNC(=O)CCl)cc1,16,18,23,inactive
C=CC(=O)Nc1ccc(I)cc1,11,15,17,inactive

Compound,IC50 (M21) [µM],IC50 (HT-29) [µM],IC50 (MCF7) [µM],Activity [1]
C=CC(=O)Nc1cccc(CCCCCO)c1,98,> 100,> 100,–
CCNC(=O)Nc1ccc(I)cc1,> 100,> 100,> 100,–
O=C(NCCCCl)Nc1cccc(CCCCCO)c1,35,19,> 100,–
CC(C)(C)c1ccc(NC(=O)NC(=O)CCl)cc1,1.4,6.5,2,–
CC(=O)CCCCc1cccc(NC(=O)CCCl)c1,> 100,> 100,> 100,–
CC(C)(C)c1ccc(NC(=O)CCCl)cc1,74,88,49,–
CC(C)(C)c1ccc(NC(=O)NCCCCl)cc1,35,28,49,–
CCNC(=O)Nc1cccc(CCCCC(C)=O)c1,> 100,40,> 100,–
COCCCCCc1cccc(NC(=O)NCCCCl)c1,51,56,50,–
CCCCCc1cccc(NC(=O)CCl)c1,1.4,12,5.7,inactive
O=C(NCCCCl)Nc1ccc(I)cc1,> 100,90,> 100,–
CC(C)(C)c1ccc(CNC(=O)NC(=O)CCl)cc1,2.4,7.1,2.8,inactive
O=C(CCl)Nc1ccc(I)cc1,5.1,9.7,6.2,inactive
C=CC(=O)Nc1cccc(CCCCCOC)c1,48,40,> 100,–
COCCCCCc1cccc(NC(=O)NC(=O)CCl)c1,4.2,10,6.1,inactive
O=C(CCCCl)Nc1cccc(CCCCCO)c1,> 100,> 100,> 100,–
CCNC(=O)Nc1cccc(CCCCCOC)c1,> 100,> 100,> 100,–
C=CC(=O)Nc1cccc(CCCCC)c1,27,31,49,–
C=CC(=O)NCc1ccc(C(C)(C)C)cc1,72,> 100,> 100,–
CCCCCc1cccc(NC(=O)CCCCl)c1,> 100,> 100,> 100,–
O=C(CCCCl)Nc1ccc(I)cc1,> 100,> 100,> 100,–
CCCCCc1cccc(NC(=O)CCCl)c1,54,46,54,–
